≈ marks a conversion by molar mass, not a printed value. Calls of active or inactive are those of the source. The rule behind the calls is not given here.
What was measured:
[1] = test system: Staphylococcus aureus; assay: Antibacterial activity against methicillin-resistant Staphylococcus aureus BAA-1695 after 20 hrs by broth microdilution method; format: functional; settings: BAA-1695, 20 h
Procedure, shortened: (§1)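 Broth microdilution per CLSI in cation-adjusted Mueller-Hinton broth with 0.002% polysorbate 80. Analogues were made up as 10 mg/mL DMSO stocks, then diluted in MHB. Inoculum approx. 5×10^5 cells/mL. Incubated 20 h at 37°C; MIC taken as the lowest concentration with no visible growth. Run three times.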

[2] = Binding affinity to lipid 2 at 1 to 4 nmol after 30 mins by TLC method
Procedure, shortened: (§2)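 Lipid II or C55-P (1 nmol) incubated with 1, 2, 3 or 4 nmol compound in 50 mM Tris/HCl pH 7.5, 30 min at rt. Extracted twice with pyridinium acetate (6 M, pH 4.2)/butanol (1:2), then washed with butanol-saturated water. Organic phase run on silica TLC in chloroform/methanol/water/ammonia (88:48:10:1) and stained with phosphomolybdic acid; loss of lipid band scored. Done twice.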

[3] = test system: Staphylococcus aureus; assay: Antibacterial activity against Staphylococcus aureus ATCC 29213 at undecaprenyl-phosphate/test compound molar ratio 0.5 to 2 preincubated with undecaprenyl-phosphate for 30 mins followed by bacterial inoculation measured after overnight incubation; format: functional
Procedure, shortened: (§3)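 Test agent at 4x or 8x its broth MIC mixed with lipid II or C55-P (2x or 0.5x molar excess over compound) in MHII broth with 0.05% tween-80, 30 min at rt; exponential S. aureus ATCC 29213 then added to final OD600 0.001. Overnight at 37 °C; growth judged by eye and plate-reader absorbance. Run two or three times.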

[4] = test system: Staphylococcus aureus; assay: Antibacterial activity against methicillin-sensitive Staphylococcus aureus TH 4806 after 20 hrs by broth microdilution method; format: functional; settings: TH 4806, 20 h; procedure, shortened: as §1
[5] = test system: Enterococcus faecalis; assay: Antibacterial activity against […] Enterococcus faecalis ATCC 29212 after 20 hrs by broth microdilution method; format: functional; settings: ATCC 29212, 20 h; procedure, shortened: as §1
[6] = test system: Staphylococcus aureus; assay: Antibacterial activity against Staphylococcus aureus ATCC 29213 at lipid 2/test compound molar ratio 0.5 preincubated with lipid 2 for 30 mins followed by bacterial inoculation measured after overnight incubation; format: functional; procedure, shortened: as §3
[7] = test system: Streptococcus pneumoniae; assay: Antibacterial activity against Streptococcus pneumoniae D39 after 20 hrs by broth microdilution method; format: functional; settings: D39, 20 h
Procedure, shortened: (§4)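 CLSI broth microdilution in cation-adjusted Mueller-Hinton broth with 3% lysed horse blood for streptococci and 0.002% polysorbate 80. Compounds taken from 10 mg/mL DMSO stocks and diluted in broth. Inoculum about 5×10^5 cells/mL. After 20 h at 37 °C, MIC read as lowest concentration with no visible growth. Done three times.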

[8] = test system: Staphylococcus aureus; assay: Antibacterial activity against Staphylococcus aureus ATCC 29213 at lipid 2/test compound molar ratio 2 preincubated with lipid 2 for 30 mins followed by bacterial inoculation measured after overnight incubation; format: functional; procedure, shortened: as §3
[9] = Binding affinity to undecaprenyl-phosphate at 1 to 4 nmol after 30 mins by TLC method; procedure, shortened: as §2
[10] = test system: Streptococcus pyogenes; assay: Antibacterial activity against Streptococcus pyogenes ATCC 19615 after 20 hrs by broth microdilution method; format: functional; settings: ATCC 19615, 20 h; procedure, shortened: as §4

Row | SMILES | MIC [1] [µg/mL] | other results
1 | CCCc1ccc(-c2ccc(C[C@@H](N)C(=O)N[C@H](C(=O)N[C@@H](CO)C(=O)N[C@H](CCC(N)=O)C(=O)N[C@@H](C(=O)N[C@H](C(=O)N[C@@H](CO)C(=O)N[C@H]3C(=O)N[C@@H](C)C(=O)N[C@@H](CCCCN)C(=O)N[C@@H]([C@@H](C)CC)C(=O)O[C@H]3C)[C@@H](C)CC)[C@H](C)CC)[C@@H](C)CC)cc2)cc1 | 0.5 (≈ 0.379 µM) | 
2 | CC[C@@H](C)[C@@H](NC(=O)[C@@H](CCC(=O)NCCN(C)C)NC(=O)[C@H](CO)NC(=O)[C@@H](NC(=O)[C@H](N)Cc1ccc(-c2ccccc2)cc1)[C@@H](C)CC)C(=O)N[C@H](C(=O)N[C@@H](CO)C(=O)N[C@H]1C(=O)N[C@@H](C)C(=O)N[C@@H](CCCCN)C(=O)N[C@@H]([C@@H](C)CC)C(=O)O[C@H]1C)[C@@H](C)CC | 2 (≈ 1.48 µM) | 
3 | CC[C@@H](C)[C@@H](NC(=O)[C@@H](CCC(N)=O)NC(=O)[C@H](CO)NC(=O)[C@@H](NC(=O)[C@H](N)Cc1ccc(-c2ccc(C(F)(F)F)cc2)cc1)[C@@H](C)CC)C(=O)N[C@H](C(=O)N[C@@H](CO)C(=O)N[C@H]1C(=O)N[C@@H](C)C(=O)N[C@@H](CCCCN)C(=O)N[C@@H]([C@@H](C)CC)C(=O)O[C@H]1C)[C@@H](C)CC | 0.5 (≈ 0.371 µM) | 
4 | CC[C@@H](C)[C@@H](NC(=O)[C@@H](CCCNC(=N)N)NC(=O)[C@H](CO)NC(=O)[C@@H](NC(=O)[C@H](N)Cc1ccc(-c2ccccc2)cc1)[C@@H](C)CC)C(=O)N[C@H](C(=O)N[C@@H](CO)C(=O)N[C@H]1C(=O)N[C@@H](C)C(=O)N[C@@H](CCCCN)C(=O)N[C@@H]([C@@H](C)CC)C(=O)O[C@H]1C)[C@@H](C)CC | 2 (≈ 1.53 µM) | 
5 | CC[C@@H](C)[C@@H](NC(=O)[C@@H](CCCN)NC(=O)[C@H](CO)NC(=O)[C@@H](NC(=O)[C@H](N)Cc1ccc(-c2ccccc2)cc1)[C@@H](C)CC)C(=O)N[C@H](C(=O)N[C@@H](CO)C(=O)N[C@H]1C(=O)N[C@@H](C)C(=O)N[C@@H](CCCCN)C(=O)N[C@@H]([C@@H](C)CC)C(=O)O[C@H]1C)[C@@H](C)CC | 2 (≈ 1.58 µM) | 
6 | CC[C@@H](C)[C@@H](NC(=O)[C@@H](CCC(N)=O)NC(=O)[C@H](CO)NC(=O)[C@@H](NC(=O)[C@H](N)Cc1ccc(-c2ccccc2)cc1)[C@@H](C)CC)C(=O)N[C@H](C(=O)N[C@@H](CO)C(=O)N[C@H]1C(=O)N[C@@H](C)C(=O)N[C@@H](CCCCN)C(=O)N[C@@H]([C@@H](C)CC)C(=O)N[C@H]1C)[C@@H](C)CC | 0.25 (≈ 0.196 µM) | Activity [2]: Active; Activity [3]: Active; MIC [4]: 0.25 µg/mL (≈ 0.196 µM); MIC [5]: 0.5 µg/mL (≈ 0.391 µM); Activity [6]: Active; MIC [7]: < 0.032 µg/mL; Activity [8]: inactive; Activity [9]: inactive; MIC [10]: < 0.25 µg/mL
7 | CC[C@@H](C)[C@@H](NC(=O)[C@@H](CCC(N)=O)NC(=O)[C@H](CO)NC(=O)[C@@H](NC(=O)[C@@H](Cc1ccccc1)NC)[C@@H](C)CC)C(=O)N[C@H](C(=O)O)[C@@H](C)CC | > 32 | 
8 | CC[C@@H](C)[C@@H](NC(=O)[C@@H](CCC(N)=O)NC(=O)[C@H](CO)NC(=O)[C@@H](NC(=O)[C@@H](Cc1ccccc1)NC(=O)CN1CCOCC1)[C@@H](C)CC)C(=O)N[C@H](C(=O)N[C@@H](CO)C(=O)N[C@H]1C(=O)N[C@@H](C)C(=O)N[C@@H](CCCNC(=N)N)C(=O)N[C@@H]([C@@H](C)CC)C(=O)O[C@H]1C)[C@@H](C)CC | > 32 | 
9 | CC[C@@H](C)[C@@H](NC(=O)[C@@H](CCC(N)=O)NC(=O)[C@H](CO)NC(=O)[C@@H](NC(=O)[C@H](N)Cc1ccc(O[C@H]2O[C@@H](CO)[C@@H](O)[C@@H](O)[C@@H]2O)cc1)[C@@H](C)CC)C(=O)N[C@H](C(=O)N[C@@H](CO)C(=O)N[C@H]1C(=O)N[C@@H](C)C(=O)N[C@@H](CCCNC(=N)N)C(=O)N[C@@H]([C@@H](C)CC)C(=O)O[C@H]1C)[C@@H](C)CC | > 32 | 
10 | CC[C@@H](C)[C@@H](NC(=O)[C@@H](CCC(N)=O)NC(=O)[C@H](CO)NC(=O)[C@@H](NC(=O)[C@H](N)Cc1ccc(C)cc1)[C@@H](C)CC)C(=O)N[C@H](C(=O)N[C@@H](CO)C(=O)N[C@H]1C(=O)N[C@@H](C)C(=O)N[C@@H](CCCNC(=N)N)C(=O)N[C@@H]([C@@H](C)CC)C(=O)O[C@H]1C)[C@@H](C)CC | 2 (≈ 1.61 µM) | 
11 | CC[C@@H](C)[C@@H](NC(=O)[C@@H](CCC(N)=O)NC(=O)[C@H](CO)NC(=O)[C@@H](NC(=O)[C@H](N)Cc1ccc(-c2ccc(-c3ccccc3)cc2)cc1)[C@@H](C)CC)C(=O)N[C@H](C(=O)N[C@@H](CO)C(=O)N[C@H]1C(=O)N[C@@H](C)C(=O)N[C@@H](CCCCN)C(=O)N[C@@H]([C@@H](C)CC)C(=O)O[C@H]1C)[C@@H](C)CC | 1 (≈ 0.738 µM) | 
12 | CC[C@@H](C)[C@H]1NC(=O)[C@H](CCCNC(=N)N)NC(=O)[C@H](C)NC(=O)[C@H](NC(=O)[C@@H](N)CO)[C@H](C)CC1=O | > 32 | 
13 | CC[C@@H](C)[C@@H](NC(=O)[C@@H](CCC(N)=O)NC(=O)[C@H](CO)NC(=O)[C@@H](NC(=O)C(Cc1ccccc1)NC)[C@@H](C)CC)C(=O)N[C@H](C(=O)N[C@@H](CO)C(=O)N[C@H]1C(=O)N[C@@H](C)C(=O)N[C@@H](CCCNC(=N)N)C(=O)N[C@@H]([C@@H](C)CC)C(=O)O[C@H]1C)[C@@H](C)CC (some centres undefined) | 2 (≈ 1.61 µM) | 
14 | CC[C@@H](C)[C@@H](NC(=O)[C@@H](CCC(N)=O)NC(=O)[C@H](CO)NC(=O)[C@@H](N)[C@@H](C)CC)C(=O)N[C@H](C(=O)N[C@@H](CO)C(=O)N[C@H]1C(=O)N[C@@H](C)C(=O)N[C@@H](CCCNC(=N)N)C(=O)N[C@@H]([C@@H](C)CC)C(=O)O[C@H]1C)[C@@H](C)CC | > 32 | 
15 | CC[C@@H](C)[C@@H](NC(=O)[C@@H](CCC(N)=O)NC(=O)[C@H](CO)NC(=O)[C@@H](NC(=O)[C@H](N)Cc1ccc(O)cc1)[C@@H](C)CC)C(=O)N[C@H](C(=O)N[C@@H](CO)C(=O)N[C@H]1C(=O)N[C@@H](C)C(=O)N[C@@H](CCCNC(=N)N)C(=O)N[C@@H]([C@@H](C)CC)C(=O)O[C@H]1C)[C@@H](C)CC | > 32 | 
16 | CC[C@@H](C)[C@@H](NC(=O)[C@@H](CCC(N)=O)NC(=O)[C@H](CO)NC(=O)[C@@H](NC(=O)[C@H](N)Cc1ccc(N)cc1)[C@@H](C)CC)C(=O)N[C@H](C(=O)N[C@@H](CO)C(=O)N[C@H]1C(=O)N[C@@H](C)C(=O)N[C@@H](CCCNC(=N)N)C(=O)N[C@@H]([C@@H](C)CC)C(=O)O[C@H]1C)[C@@H](C)CC | > 32 | 
17 | CC[C@@H](C)[C@@H](NC(=O)[C@@H](CCC(N)=O)NC(=O)[C@H](CO)NC(=O)[C@@H](NC(=O)[C@H](N)Cc1ccc(-c2ccc(C)cc2)cc1)[C@@H](C)CC)C(=O)N[C@H](C(=O)N[C@@H](CO)C(=O)N[C@H]1C(=O)N[C@@H](C)C(=O)N[C@@H](CCCCN)C(=O)N[C@@H]([C@@H](C)CC)C(=O)O[C@H]1C)[C@@H](C)CC | 0.5 (≈ 0.387 µM) | 
18 | CC[C@@H](C)[C@@H](NC(=O)[C@@H](CCC(N)=O)NC(=O)[C@H](CO)NC(=O)[C@@H](NC(=O)[C@@H](Cc1ccccc1)NC)[C@@H](C)CC)C(=O)N[C@H](C(=O)N[C@@H](CO)C(=O)N[C@H]1C(=O)N[C@@H](C)C(=O)N[C@@H](CCCCN)C(=O)N[C@@H]([C@@H](C)CC)C(=O)O[C@H]1C)[C@@H](C)CC | 1 (≈ 0.822 µM) | 
19 | CC[C@H](C)[C@H](NC(=O)[C@H](N)Cc1ccccc1)C(=O)N[C@@H](COP(=O)(O)O)C(=O)N[C@H](CCC(N)=O)C(=O)N[C@@H](C(=O)N[C@H](C(=O)N[C@@H](CO)C(=O)N[C@H]1C(=O)N[C@@H](C)C(=O)N[C@@H](CCCNC(=N)N)C(=O)N[C@@H]([C@@H](C)CC)C(=O)O[C@H]1C)[C@@H](C)CC)C(C)C | > 32 | 
20 | CC[C@@H](C)[C@@H](NC(=O)[C@@H](CCC(N)=O)NC(=O)[C@H](CO)NC(=O)[C@@H](NC(=O)[C@H](N)Cc1ccc(-c2ccccc2)cc1)[C@@H](C)CC)C(=O)N[C@H](C(=O)N[C@@H](CO)C(=O)N[C@H]1C(=O)N[C@@H](C)C(=O)N[C@@H](CCCNC(=N)N)C(=O)N[C@@H]([C@@H](C)CC)C(=O)O[C@H]1C)[C@@H](C)CC | 1 (≈ 0.765 µM) | 

Reference: ChEMBL document CHEMBL4043311, “Developing Equipotent Teixobactin Analogues against Drug-Resistant Bacteria and Discovering a Hydrophobic Interaction between Lipid II and Teixobactin” (J Med Chem, 2018)
